In the library only some 1.6% were active in any assay of this set; here they are far more common.
PLC-gamma1 inh: PLC-gamma1 (human) inhibition, primary screen; P19174; purified PLC-gamma1, fluorogenic substrate, fluorescence; inhibition, % at 12.2 µM; 370,000 compounds, 0.84% hits
sPLA2-III inh: Inhibits HGIII-sPLA2 liposome hydrolysis, primary screen | 370,000 compounds, 0.56% hits | inhibition, % at 12.2 µM | AID 743126 | QFRET BODIPY PC-A2 liposome hydrolysis, fluorescence;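 active = inhibition above mean plus 3 SD of compounds lying within the high and low control bounds, cut at about 19% in these data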;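 also: 0% = median of test compound wells and 100% = no enzyme DMSO wells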
procasp3 activ: activates human procaspase-3; activation, % at 8.5 µM; P42574; 330,000 compounds, 0.11% hits; AID 463141; recombinant procaspase-3 D3A, Ac-DEVD-pNA absorbance 405 nm;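 active = activation above the mean of all tested compounds plus 3 SD, cut at about 21% in these data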;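 also: 0% = DMSO alone and 100% = DMSO wells spiked with extra 5 µM PC-3 D3A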
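assay system = Procaspase-3 D3A mutant | signal = absorbance at 405 nm, 0 and 120 min | times = 1 h preincubation plus 2 h reaction at 25 °C | repeats = single replicate | read-out = % activation between DMSO and enzyme-spiked controls | medium = Zinc-free HEPES saline buffer with Triton X-100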
PLC-beta3 inh: blocks human PLC-beta3 enzyme activity; Purified PLC-beta3, fluorogenic substrate, fluorescence; inhibition, % at 12.2 µM; 370,000 compounds, 0.18% hits; AID 720704; in the data active = inhibition above about 11%;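 also: 0% = median of compound wells on plate and 100% = full blocker control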
proCasp7 act: counter-screen for procaspase-3 activators: activators of human procaspase-7 | P55210 | recombinant procaspase-7, Ac-DEVD-pNA absorbance 405 nm; D23A/D198A/D206A triple mutant, cannot self-cleave; scale: DMSO 0, 5 µM enzyme 100 | activation, % at 8.5 µM | 330,000 compounds, 0.093% hits | AID 463210;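 active = percent activation above the screen-wide mean plus 3 SD, cut at about 25% in these data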
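Assay system: Uncleavable procaspase-7 mutant enzyme | Input: 2 µM procaspase-7 mutant as dispensed | Timing: 1 h compound preincubation, 2 h substrate cleavage, 25 °C | Repeats: One well per compound | Control set: DMSO wells as 0%, DMSO with 5 µM added PC-7 as 100% | Technique: Epi-absorbance of released pNA at 405 nm, two timepoints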
PLCgamma1 ctr: counter-screen for PLC-beta3 inhibitors: inhibitors of human PLC-gamma1; shares compounds with PLC-gamma1 inh; purified PLC-gamma1, fluorogenic substrate, fluorescence; inhibition, % at 12.3 µM; 3,300 compounds, 3.1% hits
PLCbeta3 conf: human PLC-beta3 inhibition, confirmation. shares compounds with PLC-gamma1 inh. purified PLC-beta3, fluorogenic substrate fluorescence. inhibition, % at 12.3 µM. 3,300 compounds, 1% hits; in the data active = inhibition above about 11%
Starred values were filed as active, the others as inactive; . = not tested or not shown. Rule as the data show it, unless noted: active = inhibition above about 9.5%; inactive = the rest.

SMILES | PLC-gamma1 inh | sPLA2-III inh | procasp3 activ | PLC-beta3 inh | proCasp7 act | PLCgamma1 ctr | PLCbeta3 conf
O=C(C[n+]1cc(-c2ccc(F)cc2)n2c1CCC2)Nc1nc(-c2ccc(F)cc2)cs1 | 12* | -23 | 2 | 8 | 1 | 0 | -35
O=C1NC(Cc2ccccc2)c2nc3cc(F)ccc3c(=O)n2-c2ccccc21 (stereo unspecified) | 11* | 4 | 3 | -1 | -7 | -5 | -5
CCN(CC(=O)Nc1ccc2c(c1)OCCO2)C(=O)COc1cc(C)ccc1Cl | 12* | -12 | 8 | 5 | 5 | -8 | -2
Cc1ccc(C2=N/C(=C\N(C)C)C(=O)O2)cc1 | 9.6* | -2 | -6 | 6 | -2 | 6 | 7
C=CCn1c(SCC(=O)Nc2cccnc2Cl)nnc1-c1ccc(Cl)cc1 | 1 | 11 | 0 | 0 | 9 | . | .
CCCCC(=O)Nc1nnc(C)s1 | 1 | 6 | 3 | 3 | 0 | . | .
CCN(Cc1ccccc1)C(=O)Cn1c(C(C)O)nc2ccccc21 (stereo unspecified) | 3 | 0 | 1 | -1 | 3 | . | .
CN1CCC(NCCC(c2ccc(F)cc2)c2ccc(Cl)cc2)CC1 (stereo unspecified) | 10* | -7 | . | 4 | . | -5 | 1
CSC(=N/N=C(\N)c1cnccn1)SC | 13* | 3 | 4 | 6 | 3 | 5 | 1
CC(C)(C)NC(=O)C[C@H]1C[C@H](C(=O)N2CCCCC2)[C@@]2(CCc3ccccc3)c3[nH]c4ccc(Cl)cc4c3CCN2C1=O | 11* | 10 | 7 | 11* | 3 | -5 | -1
Clc1cccc(Cl)c1OCCCCN1CCCCC1 | 12* | 0 | 4 | -3 | 2 | 2 | 0
c1ccc2c(C3OCC4(CCCC4)CO3)cccc2c1 | 9.6* | 5 | . | 2 | . | -1 | -2
CN(C)S(=O)(=O)c1ccc(N2CCCC2)c(C(=O)OCC(=O)N2CCN(c3ccccc3)CC2)c1 | 2 | 4 | -5 | -3 | -10 | . | .
COc1ccc(CNCC(O)COc2ccc(C(C)(C)c3ccccc3)cc2)cc1 (stereo unspecified) | 11* | -16 | -5 | -1 | -7 | -2 | -3
CN(C)/C=C1\N=C(c2ccc(Cl)cc2Cl)OC1=O | 3 | 3 | 0 | -4 | 0 | . | .
O=C(CCc1ccccc1)N1CCCC(Nc2ccc(F)cc2)C1 (stereo unspecified) | 11* | -7 | 4 | 1 | 8 | -1 | 2
Cn1c(N)c(C(=O)CSc2nc3ccccc3c(=O)n2Cc2ccccc2)c(=O)n(C)c1=O | 11* | 8 | 2 | 5 | 2 | -5 | -4
CCOc1ccc(NC(=O)N(O)C2(C#N)CCCCC2)cc1 | -4 | 7 | . | 2 | . | . | .
CN(C)C(=O)c1ccc(NC(=O)COC(=O)CCN=C2NS(=O)(=O)c3ccccc32)cc1 | -5 | 3 | . | -5 | . | . | .
O=C(O)C1CCCCC1C(=O)Nc1cc(Cl)ccc1Cl (stereo unspecified) | 1 | 10 | 1 | 1 | 7 | . | .
Cc1cccc(NC(=O)Cn2c(O)c(N=NC(=O)c3ccccc3O)c3ccccc32)c1 | 11* | 6 | 4 | 2 | -11 | 8 | -1
Cc1ccc(CNC(=O)C2CCN(C(=O)Nc3ccc(C)cc3)CC2)cc1 | 2 | -1 | . | -3 | . | . | .
Oc1ccccc1C1OCC2(CO1)COC(c1ccccc1O)OC2 (stereo unspecified) | 0 | -5 | -6 | 3 | -9 | . | .
CCCN1CCC(NC(=O)Nc2ccc(OC)c(OC)c2)CC1 | 10* | 5 | -1 | 6 | -1 | -4 | -4
Cc1ccc(C)c(OCc2nc(-c3cccnc3)no2)c1 | 9.8* | -2 | 5 | 0 | -12 | -6 | -9
SMILES | PLC-gamma1 inh | sPLA2-III inh | procasp3 activ | PLC-beta3 inh | proCasp7 act | PLCgamma1 ctr | PLCbeta3 conf
COc1ccc(CNC(=O)C2CCCN(S(=O)(=O)c3cccc4nsnc34)C2)cc1 (stereo unspecified) | -3 | -5 | -3 | -4 | 0 | . | .
CCC(=O)N1CCc2cc(Br)cc(S(=O)(=O)N(C)c3ccc(OC)cc3)c21 | -1 | -5 | 11 | -2 | 6 | . | .
CC(C)N(Cc1ccccc1)C(=O)CN1C(=O)NC2(CCCC2)C1=O | 10* | 9 | 12 | 5 | 7 | -8 | -4
CN(C)/C=C1\N=C(c2cccs2)OC1=O | 2 | 3 | 1 | -3 | 8 | . | .
O=C(O)CSc1c2c(nc3cc(C(=O)Nc4cccc(C(F)(F)F)c4)ccc13)CCC2 | 1 | -9 | 2 | -24 | -7 | . | .
COc1ccc(CNC(=O)C2CCN(S(=O)(=O)c3cccc4nsnc34)CC2)cc1 | 11* | 8 | 3 | -4 | 8 | -7 | -3
C[C@H](CO)N1C[C@H](C)[C@H](CN(C)C(=O)Nc2ccc(N3CCN(C)CC3)cc2)OCc2cnnn2CCCC1=O | 1 | 0 | . | 3 | . | . | .
CC(O)c1nc2ccccc2n1CC(=O)N1CCN(c2ccccc2)CC1 (stereo unspecified) | 11* | 14 | 2 | 4 | 1 | -6 | -3
COc1ccc(Nc2nc(Nc3ccc(OC)cc3)nc(SC3=NCCS3)n2)cc1 | 13* | -1 | 4 | 1 | 0 | 4 | 4
Clc1ccc(SCCCCN2CCOCC2)cc1 | 14* | 7 | -4 | 9 | -2 | 0 | 2
CN(C(=O)c1cccnc1)c1nc(-c2ccccc2)cs1 | 9.7* | 2 | -1 | 7 | 4 | -8 | -6
COC(=O)c1c(-c2c(Cl)cccc2Cl)noc1C(=O)NNC(=O)N(C)C | 9.8* | 0 | 6 | 1 | -4 | 4 | -1
NC1(CO)COC(c2ccccc2)OC1 (stereo unspecified) | 6 | -2 | . | 12* | . | -8 | -3
CC1C(c2ccccc2)OCCN1C(=S)NC(=O)c1ccccc1 (stereo unspecified) | 1 | -2 | . | 15* | . | -6 | -1

Assay outcomes deposited in PubChem by The Scripps Research Institute Molecular Screening Center.
